In ChEMBL document CHEMBL3621102, “Structure-activity study of quinazoline derivatives leading to the discovery of potent EGFR-T790M inhibitors” (Eur J Med Chem, 2015):
Calls of active or inactive are those of the source. No cut-off for these calls is given here.

Key:
[1] = molecular target: Epidermal growth factor receptor (Homo sapiens, UniProt P00533); assay: Inhibition of EGFR (unknown origin) by ELISA method
[2] = tested on: NCI-H1975; assay: Antiproliferative activity against human NCI-H1975 cells assessed as growth inhibition; format: functional
Outline: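 NCI-H1975 cells were grown in RPMI with 1 mM sodium pyruvate, 10% FBS and 1% penicillin-streptomycin, under humidified 5% CO₂ at 37 °C. Growth inhibition was read as GI₅₀.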

[3] = Apparent volume of distribution in Sprague-Dawley rat at 1 mg/kg, iv incubated for 24 hrs by LC/MS/MS method; format: ADME, organism-based; details: in vivo, read-out: Vd(app)
Outline: (§1)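 Male Sprague-Dawley rats (n = 3) dosed once at 1 mg/kg iv via tail vein, or once at 5 mg/kg by oral gavage, using the same formulation. Serial blood samples were taken over 24 h. Plasma levels were measured by LC/MS/MS (C18 column, 10 mM ammonium formate-0.1% formic acid water/methanol 10/90, ESI positive). Parameters were derived by noncompartmental analysis.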

[4] = Clearance in Sprague-Dawley rat at 1 mg/kg, iv incubated for 24 hrs by LC/MS/MS method; format: ADME, organism-based; details: in vivo; outline: as §1
[5] = AUC (0 to infinity) in Sprague-Dawley rat at 1 mg/kg, iv by LC/MS/MS method; format: ADME, organism-based; design: dose 1 mg/kg, time infinity, route intravenous; details: in vivo; outline: as §1
[6] = Mean residence time in Sprague-Dawley rat at 1 mg/kg, iv incubated for 24 hrs by LC/MS/MS method; format: ADME, organism-based; details: in vivo; outline: as §1
[7] = AUC (0 to 24 hrs) in Sprague-Dawley rat at 1 mg/kg, iv by LC/MS/MS method; format: ADME, organism-based; design: time < 24 hr, dose 1 mg/kg, route intravenous; details: in vivo; outline: as §1
[8] = Elimination half-life in Sprague-Dawley rat at 1 mg/kg, iv incubated for 24 hrs by LC/MS/MS method; format: ADME, organism-based; details: in vivo, read-out: beta t1/2 (converted); outline: as §1
[9] = Bioavailability in Sprague-Dawley rat at 1 mg/kg, iv incubated for 24 hrs by LC/MS/MS method; format: ADME, organism-based; details: in vivo; outline: as §1
[10] = tested on: NCI-H1975; assay: Antitumor activity against human NCI-H1975 cells xenografted in BALB/c mouse assessed as tumor growth inhibition at 50 mg/kg po, qd for 21 days; format: functional, organism-based
Outline: (§2)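 Athymic mice received 2 × 10⁶ tumour cells subcutaneously in the right flank. At 100–300 mm³ they were randomised to control and treatment groups (n = 6); controls received vehicle alone. Tumour volume = length × width²/2 and RTV = Vt/V0.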

[11] = tested on: HCC827; assay: Antitumor activity against human HCC827 cells xenografted in BALB/c mouse assessed as tumor growth inhibition at 5 mg/kg po, qd for 12 days; format: functional, organism-based; outline: as §2
[12] = tested on: A-431; assay: Antitumor activity against human A431 cells xenografted in BALB/c mouse assessed as tumor growth inhibition at 5 mg/kg po, qd for 18 days; format: functional, organism-based; outline: as §2
[13] = tested on: NCI-H1975; assay: Antitumor activity against human NCI-H1975 cells xenografted in BALB/c mouse assessed as tumor growth inhibition at 30 mg/kg po, qd for 21 days relative to control; format: functional, organism-based; outline: as §2

Sequence of Epidermal growth factor receptor (P00533 whole entry): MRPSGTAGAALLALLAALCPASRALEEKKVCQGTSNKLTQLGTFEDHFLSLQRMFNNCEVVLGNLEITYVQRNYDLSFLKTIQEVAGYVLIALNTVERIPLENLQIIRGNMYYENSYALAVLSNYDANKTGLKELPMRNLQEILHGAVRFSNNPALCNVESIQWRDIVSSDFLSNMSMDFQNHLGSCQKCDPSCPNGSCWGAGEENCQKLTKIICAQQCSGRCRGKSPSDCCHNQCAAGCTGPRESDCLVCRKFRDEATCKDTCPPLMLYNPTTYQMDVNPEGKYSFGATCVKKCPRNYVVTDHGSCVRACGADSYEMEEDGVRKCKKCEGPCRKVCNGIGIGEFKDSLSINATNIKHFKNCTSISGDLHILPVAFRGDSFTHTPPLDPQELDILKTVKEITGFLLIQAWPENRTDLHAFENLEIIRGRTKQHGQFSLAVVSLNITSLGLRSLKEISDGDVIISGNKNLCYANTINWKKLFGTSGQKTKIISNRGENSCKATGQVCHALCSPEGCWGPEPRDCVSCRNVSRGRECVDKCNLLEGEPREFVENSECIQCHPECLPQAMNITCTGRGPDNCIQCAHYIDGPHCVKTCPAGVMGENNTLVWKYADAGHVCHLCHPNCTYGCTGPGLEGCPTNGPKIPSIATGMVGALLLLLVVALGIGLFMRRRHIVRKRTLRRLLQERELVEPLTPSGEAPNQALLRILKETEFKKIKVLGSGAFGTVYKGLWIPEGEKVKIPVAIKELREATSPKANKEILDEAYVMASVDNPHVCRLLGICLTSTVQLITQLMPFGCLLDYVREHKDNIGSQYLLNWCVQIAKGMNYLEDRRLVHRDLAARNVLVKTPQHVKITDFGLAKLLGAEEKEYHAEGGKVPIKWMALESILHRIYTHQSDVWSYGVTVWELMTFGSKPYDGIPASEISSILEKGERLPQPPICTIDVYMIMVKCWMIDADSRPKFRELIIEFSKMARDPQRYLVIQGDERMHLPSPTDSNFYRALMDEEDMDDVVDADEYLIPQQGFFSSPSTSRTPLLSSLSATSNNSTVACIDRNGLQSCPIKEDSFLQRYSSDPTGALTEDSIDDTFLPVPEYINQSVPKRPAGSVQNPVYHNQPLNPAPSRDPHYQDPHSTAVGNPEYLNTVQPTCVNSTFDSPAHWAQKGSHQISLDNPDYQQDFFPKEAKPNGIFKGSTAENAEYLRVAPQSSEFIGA

C=CC(=O)Nc1cc2c(Nc3ccc(OCc4cccc(F)c4)c(Cl)c3)ncnc2cc1OCCOC
IC50 [1]: 102 nM

CN(C)C/C=C/C(=O)Nc1cc2c(Nc3ccc(OCc4ccccn4)cc3)ncnc2cc1O[C@H]1CCOC1
IC50 [1]: 9 nM

C#Cc1cccc(Nc2ncnc3cc(O[C@H]4CCOC4)c(NC(=O)C=C)cc23)c1
IC50 [1]: 32.2 nM

C=CC(=O)Nc1cc2c(Nc3ccc(Br)cc3F)ncnc2cc1O[C@H]1CCOC1
IC50 [1]: 121 nM

O=C1CCN(C/C=C/C(=O)Nc2cc3c(Nc4ccc(F)c(Cl)c4)ncnc3cc2O[C@H]2CCOC2)CC1
IC50 [1]: 520 nM

CN(C)C/C=C/C(=O)Nc1cc2c(Nc3ccc(OCc4cccc(F)c4)cc3)ncnc2cc1O[C@H]1CCOC1
IC50 [1]: 134 nM

O=C(/C=C/CNC1CC1)Nc1cc2c(Nc3ccc(F)c(Cl)c3)ncnc2cc1OCC(F)(F)F
GI50 [2]: 20.3 nM

COc1cc2ncnc(Nc3ccc(F)c(Cl)c3)c2cc1NC(=O)/C=C/CN(C)C1CC1
GI50 [2]: 32.2 nM | IC50 [1]: 26.9 nM

CN(C)C/C=C/C(=O)Nc1cc2c(Nc3ccc(F)c(Cl)c3)ncnc2cc1O[C@H]1CCOC1 [AFATINIB]
Vd [3]: 10.8 L/kg | clearance [4]: 54.2 mL/min/kg | AUC(0-inf) [5]: 324 ng·h/mL | MRT [6]: 10.6 h | GI50 [2]: 107 nM | AUC(0-t) at 24 h [7]: 277 ng·h/mL | half-life [8]: 9.6 h | bioavailability [9]: 62.3%

O=C(/C=C/CN(C1CC1)C1CC1)Nc1cc2c(Nc3ccc(F)c(Cl)c3)ncnc2cc1O[C@H]1CCOC1
IC50 [1]: > 1000 nM

C=CC(=O)Nc1cc2c(Nc3ccc(Cl)c(C(F)(F)F)c3)ncnc2cc1OCCOC
IC50 [1]: > 1000 nM

COc1cc2ncnc(Nc3ccc(F)c(Cl)c3)c2cc1NC(=O)/C=C/CNC1CC(F)(F)C1
GI50 [2]: 98.7 nM | IC50 [1]: 141 nM

CCOc1cc2ncnc(Nc3ccc(F)c(Cl)c3)c2cc1NC(=O)/C=C/CN(C1CC1)C1CC1
IC50 [1]: > 1000 nM

C#Cc1cccc(Nc2ncnc3cc(OC4CCN(C)CC4)c(NC(=O)/C=C/CN(C)C)cc23)c1
IC50 [1]: 8.1 nM

C#Cc1cccc(Nc2ncnc3cc(OCC)c(NC(=O)/C=C/CN4CCCCC4)cc23)c1
GI50 [2]: 30.4 nM | IC50 [1]: 6.1 nM

COCCOc1cc2ncnc(Nc3ccc(Cl)c(C(F)(F)F)c3)c2cc1NC(=O)/C=C/CN(C)C
IC50 [1]: 574 nM

C=CC(=O)Nc1cc2c(Nc3ccc(F)c(C#N)c3)ncnc2cc1O[C@H]1CCOC1
IC50 [1]: 167 nM

COCCOc1cc2ncnc(Nc3ccc(OCc4ccccn4)cc3)c2cc1NC(=O)/C=C/CN(C)C
IC50 [1]: 10 nM

CN(C)C/C=C/C(=O)Nc1cc2c(Nc3ccc(OCc4cccc(F)c4)c(Cl)c3)ncnc2cc1O[C@H]1CCOC1
IC50 [1]: 510 nM

C=CC(=O)Nc1cc2c(Nc3ccc(Cl)c(C(F)(F)F)c3)ncnc2cc1O[C@H]1CCOC1
IC50 [1]: 105 nM

COc1cc2ncnc(Nc3ccc(F)c(Cl)c3)c2cc1NC(=O)/C=C/CN1CCCCC1 [DACOMITINIB ANHYDROUS]
GI50 [2]: 123 nM

C=CC(=O)Nc1cc2c(Nc3ccc(OCc4cccc(F)c4)cc3)ncnc2cc1O[C@H]1CCOC1
IC50 [1]: 72.2 nM

C#Cc1cccc(Nc2ncnc3cc(O[C@H]4CCOC4)c(NC(=O)/C=C/CN(C)C)cc23)c1
IC50 [1]: 1.2 nM

COCCOc1cc2ncnc(Nc3ccc(OCc4ccccn4)c(Cl)c3)c2cc1NC(=O)/C=C/CN(C)C
IC50 [1]: 5.4 nM

C#Cc1cccc(Nc2ncnc3cc(OC)c(NC(=O)/C=C/CN4CCCCC4)cc23)c1
GI50 [2]: 48.9 nM | IC50 [1]: 2.7 nM

C#Cc1cccc(Nc2ncnc3cc(OCCOC)c(NC(=O)C=C)cc23)c1
IC50 [1]: 1.8 nM

O=C(/C=C/CN1CC[S+]([O-])CC1)Nc1cc2c(Nc3ccc(F)c(Cl)c3)ncnc2cc1O[C@H]1CCOC1
IC50 [1]: 109 nM

C=CC(=O)Nc1cc2c(Nc3ccc(F)c(Cl)c3)ncnc2cc1O[C@H]1CCOC1
IC50 [1]: 5.8 nM

COc1cc2ncnc(Nc3ccc(F)c(Cl)c3)c2cc1NC(=O)/C=C/CN1CC[S+]([O-])CC1
IC50 [1]: > 1000 nM

COCCOc1cc2ncnc(Nc3ccc(NC(=O)/C=C/CN(C)C)c(C(F)(F)F)c3)c2cc1NC(=O)/C=C/CN(C)C
IC50 [1]: 102 nM

O=C(/C=C/CNC1CC1)Nc1cc2c(Nc3ccc(F)c(Cl)c3)ncnc2cc1OC(F)F
GI50 [2]: 34.6 nM | IC50 [1]: 9.6 nM

C#Cc1cccc(Nc2ncnc3cc(OC)c(NC(=O)/C=C/CN(C)C4CC4)cc23)c1
GI50 [2]: 70.5 nM | IC50 [1]: 3.3 nM

C=CC(=O)Nc1cc2c(Nc3ccc(OCc4cccc(F)c4)c(Cl)c3)ncnc2cc1O[C@H]1CCOC1
IC50 [1]: 560 nM

CN(C)C/C=C/C(=O)Nc1cc2c(Nc3ccc(F)c(C#N)c3)ncnc2cc1O[C@H]1CCOC1
IC50 [1]: 147 nM

O=C(/C=C/CN1CCCCC1)Nc1cc2c(Nc3ccc(F)c(Cl)c3)ncnc2cc1O[C@H]1CCOC1
GI50 [2]: 168 nM | IC50 [1]: 5.3 nM

C#Cc1cccc(Nc2ncnc3cc(O[C@H]4CCOC4)c(NC(=O)/C=C/CN4CCCCC4)cc23)c1
GI50 [2]: 40.1 nM | IC50 [1]: 5.3 nM

CC(C)NC/C=C/C(=O)Nc1cc2c(Nc3ccc(F)c(Cl)c3)ncnc2cc1O[C@H]1CCOC1
Vd [3]: 6.5 L/kg | clearance [4]: 90 mL/min/kg | AUC(0-inf) [5]: 197 ng·h/mL | MRT [6]: 8.8 h | GI50 [2]: 22.4 nM | TGI [10]: inactive | AUC(0-t) at 24 h [7]: 166 ng·h/mL | half-life [8]: 9.9 h | bioavailability [9]: < 5% | IC50 [1]: 7 nM

C#Cc1cccc(Nc2ncnc3cc(OC4CCOCC4)c(NC(=O)/C=C/CN(C)C)cc23)c1
IC50 [1]: 6 nM

COCCOc1cc2ncnc(Nc3ccc(F)c(Cl)c3)c2cc1NC(=O)/C=C/CN(C)C
IC50 [1]: 1.2 nM

C=CC(=O)Nc1cc2c(Nc3ccc(NC(=O)C=C)c(C(F)(F)F)c3)ncnc2cc1OCCOC
IC50 [1]: 115 nM

CN(C)C/C=C/C(=O)Nc1cc2c(Nc3ccc(F)c(Cl)c3)ncnc2cc1O[C@H]1CCOC1
TGI [11]: Active | TGI [12]: Active | TGI [13]: Active

CCOc1cc2ncnc(Nc3ccc(F)c(Cl)c3)c2cc1NC(=O)/C=C/CN(C)C1CC1
GI50 [2]: 160 nM | IC50 [1]: 5.5 nM

COc1cc2ncnc(Nc3ccc(F)c(Cl)c3)c2cc1NC(=O)/C=C/CN(C1CC1)C1CC1
IC50 [1]: > 1000 nM

C#Cc1cccc(Nc2ncnc3cc(O[C@H]4CCOC4)c(NC(=O)/C=C/CNC(C)C)cc23)c1
Vd [3]: 7.4 L/kg | clearance [4]: 170 mL/min/kg | AUC(0-inf) [5]: 105 ng·h/mL | MRT [6]: 2.6 h | GI50 [2]: 19.8 nM | TGI [10]: inactive | AUC(0-t) at 24 h [7]: 92.6 ng·h/mL | half-life [8]: 1.5 h | bioavailability [9]: < 5% | IC50 [1]: 6.4 nM

COCCOc1cc2ncnc(Nc3ccc(Br)cc3F)c2cc1NC(=O)/C=C/CN(C)C
IC50 [1]: 3 nM

COCCOc1cc2ncnc(Nc3ccc(F)c(Cl)c3)c2cc1NC(=O)/C=C/CN1CC[S+]([O-])CC1
IC50 [1]: 357 nM

COCCOc1cc2ncnc(Nc3ccc(F)c(Cl)c3)c2cc1NC(=O)/C=C/CN(C)C1CC1
GI50 [2]: 87.1 nM | IC50 [1]: 8.9 nM

C=CC(=O)Nc1cc2c(Nc3ccc(OCc4ccccn4)cc3)ncnc2cc1O[C@H]1CCOC1
IC50 [1]: 100 nM

C=CC(=O)Nc1cc2c(Nc3ccc(F)c(C#N)c3)ncnc2cc1OCCOC
IC50 [1]: 196 nM

COCCOc1cc2ncnc(Nc3ccc(F)c(Cl)c3)c2cc1NC(=O)/C=C/CN1CCCCC1
GI50 [2]: 92.3 nM | IC50 [1]: 2.1 nM

COCCOc1cc2ncnc(Nc3ccc(F)c(C#N)c3)c2cc1NC(=O)/C=C/CN(C)C
IC50 [1]: > 1000 nM

COCCOc1cc2ncnc(Nc3ccc(OCc4cccc(F)c4)c(Cl)c3)c2cc1NC(=O)/C=C/CN(C)C
IC50 [1]: > 1000 nM

COCCOc1cc2ncnc(Nc3ccc(OCc4cccc(F)c4)cc3)c2cc1NC(=O)/C=C/CN(C)C
IC50 [1]: 91 nM

CN(C)C/C=C/C(=O)Nc1cc2c(Nc3ccc(OCc4ccccn4)c(Cl)c3)ncnc2cc1O[C@H]1CCOC1
IC50 [1]: 8.1 nM
